In the library only some 2.3% were active in any assay of this set; here they are far more common.
TRPC6 activator – mouse TRPC6 channel activation. AID 2550. B-score at 10 µM. HEK293-TRPC6 membrane potential dye fluorescence; hits give high values. actives 0.13% (n = 310,000);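 active means B-score of the integrated fluorescence ratio above library mean plus 3 SD, and starting fluorescence ratio within library mean plus 5 SD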;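 further: higher score means more depolarization so channel activation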
TRPC6 inhibitor – blocks the mouse TRPC6 cation channel | Q61143 | HEK293-TRPC6, membrane potential dye, ACh-evoked depolarization; hits give low values | B-score at 10 µM | actives 1.1% (n = 310,000) | AID 2553;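 active means B-score under library mean minus 3 SD, initial fluorescence not abnormally high, positive integrated signal ratio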;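 further: B-score derived from integrated fluorescence ratio over the kinetic read; more negative B-score means stronger inhibition of depolarization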
TRPC4 block – TRPC4 (mouse) channel inhibition; Q9QUQ5; HEK293 TRPC4beta/mu-opioid, DAMGO-evoked Fluo4 calcium flux; hits give low values; B-score at 10 µM; actives 0.39% (n = 300,000);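 active means B-score over 3 SD under the library average, no early fluorescence shift, positive overall ratio signal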
Target sequence (Q9QUQ5 whole entry, looked up): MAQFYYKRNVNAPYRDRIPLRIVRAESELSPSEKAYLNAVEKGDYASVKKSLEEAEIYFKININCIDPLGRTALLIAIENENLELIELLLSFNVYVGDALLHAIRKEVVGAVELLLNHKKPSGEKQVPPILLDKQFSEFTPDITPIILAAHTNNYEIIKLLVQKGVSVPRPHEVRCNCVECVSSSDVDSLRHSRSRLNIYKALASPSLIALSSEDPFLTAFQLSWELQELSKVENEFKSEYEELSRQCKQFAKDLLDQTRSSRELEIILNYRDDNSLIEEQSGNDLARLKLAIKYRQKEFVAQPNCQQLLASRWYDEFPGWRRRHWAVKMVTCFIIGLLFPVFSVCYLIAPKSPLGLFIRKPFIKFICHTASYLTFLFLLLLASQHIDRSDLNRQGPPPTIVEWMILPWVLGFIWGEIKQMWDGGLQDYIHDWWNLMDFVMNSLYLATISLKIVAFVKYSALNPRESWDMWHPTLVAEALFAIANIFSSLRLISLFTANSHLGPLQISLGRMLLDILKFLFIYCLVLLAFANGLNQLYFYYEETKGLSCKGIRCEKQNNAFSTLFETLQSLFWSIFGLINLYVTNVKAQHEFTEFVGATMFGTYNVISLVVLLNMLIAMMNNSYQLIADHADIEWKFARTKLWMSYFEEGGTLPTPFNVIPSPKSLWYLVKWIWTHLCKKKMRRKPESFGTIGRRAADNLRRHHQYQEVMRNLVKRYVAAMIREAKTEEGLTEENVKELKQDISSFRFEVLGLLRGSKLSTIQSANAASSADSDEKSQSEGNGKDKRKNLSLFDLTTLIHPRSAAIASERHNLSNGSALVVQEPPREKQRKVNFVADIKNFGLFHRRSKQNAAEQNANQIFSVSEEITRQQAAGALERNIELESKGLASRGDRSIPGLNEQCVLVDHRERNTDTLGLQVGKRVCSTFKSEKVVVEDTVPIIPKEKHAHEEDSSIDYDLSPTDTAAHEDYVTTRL
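Signal: kinetic Fluo4 fluorescence imaging of calcium influx. Material: stable TRPC4beta/mu-opioid receptor HEK293 cells. Probe or stimulus: DAMGO in two steps, submaximal then maximal.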
TRPC4 agonist – activators of mouse TRPC4 channel | Q9QUQ5 | HEK293 TRPC4beta/mu-opioid, Fluo4 calcium fluorescence; hits give high values | B-score at 10 µM | actives 0.49% (n = 310,000) | AID 2237;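 active means B-score above 5 SD of library B-scores, and initial fluorescence ratio not above library mean plus 5 SD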;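 further: positive B-score marks a calcium rise read as TRPC4 activation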
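Assay system: HEK293 stable line with TRPC4beta plus mu-opioid receptor; schedule: 45 min room-temperature Fluo4 loading, 110 s read; technique: kinetic Fluo4 calcium fluorescence; evaluation: integrated baseline-normalised fluorescence ratio, converted to per-well B score; controls: buffer (low) and maximal DAMGO (high)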
TRPC4 PAM – TRPC4 (mouse) allosteric potentiation; B-score at 10 µM; actives 0.42% (n = 310,000); Q9QUQ5; HEK293 TRPC4beta/mu-opioid, DAMGO EC20, Fluo-4 Ca2+ flux; hits give high values;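 active means B-score of calcium response area above 5 SD of library B-scores, with initial fluorescence ratio within 5 SD of library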
TRPC4 spec 2 – second selectivity test of TRPC6 inhibitors: effect on mouse TRPC4; shares compounds with TRPC6 inhibitor; HEK293 TRPC4/MOR, membrane potential dye fluorescence; channel activated by saturating DAMGO dose; inhibition, % at 10 µM; actives 42% (n = 920);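 active means compounds whose fluorescence signal differed from control wells by over 3 SD, either direction, in both duplicate plates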
TRPC4 spec – tests whether TRPC6 inhibitors also affect mouse TRPC4. actives 61% (n = 920). activity change, negative = inhibition, % at 10 µM. shares compounds with TRPC6 inhibitor. HEK293 TRPC4/mu-opioid, membrane potential fluorescence;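 active means rise or fall in signal beyond 3 SD of buffer-only wells in both replicate plates, either sign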;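 further: integrated kinetic ratio of fluorescence range over baseline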
HEK293 MPD ctr 2-1 – parental HEK293 nonspecific activity of TRPC6 inhibitors, second screen; parental HEK293 membrane potential dye fluorescence; maximal acetylcholine challenge after compound addition; shares compounds with TRPC6 inhibitor; AID 2779; actives 31% (n = 920); signal change vs control, % at 10 µM;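 active means membrane potential signal moving either way by over 3 SD of the maximum-effect control, in both duplicate plates, meaning non-specific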
HEK293 MPD ctr-1 – counter-screen for TRPC6 inhibitors: effect in parental HEK293 cells; membrane potential signal change, % at 10 µM; AID 2780; actives 60% (n = 920); parental HEK293 membrane potential dye fluorescence; shares compounds with TRPC6 inhibitor;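 active means membrane potential signal shifting up or down by more than 3 SD of buffer-only wells, on both duplicate plates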
HEK293 MPD ctr-2 – parental HEK293 nonspecific activity of TRPC6 modulators. shares compounds with TRPC6 inhibitor. membrane potential dye fluorescence. membrane potential signal change, % at 10 µM. actives 51% (n = 2,400). AID 488924;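 active means membrane potential signal moves up or down beyond 5 SD from buffer-only wells, on both duplicate plates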
HEK293 MPD ctr 2-2 – second check of TRPC6 modulator effects in parental HEK293 cells; shares compounds with TRPC6 inhibitor; membrane potential dye fluorescence; after compound, maximal acetylcholine stimulation; inhibition, % at 10 µM; actives 14% (n = 2,400); AID 488926;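 active means membrane potential signal drops by more than 5 SD from the mean control signal, in both duplicate plates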
TRPC4/MOR mod – tests whether TRPC6 modulators also affect mouse TRPC4; HEK293 TRPC4/mu-opioid, membrane potential fluorescence; shares compounds with TRPC6 inhibitor; percent change from control (negative = decrease, positive = increase), % at 10 µM; actives 69% (n = 2,400);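 active means membrane potential signal moved up or down beyond 5 SD of buffer control wells, in both duplicate plates, actives on both sides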
TRPC4/MOR inh 2 – second selectivity test of TRPC6 modulators against mouse TRPC4; actives 55% (n = 2,400); HEK293 TRPC4/mu-opioid, membrane potential dye fluorescence; stimulated with maximal-effect DAMGO; shares compounds with TRPC6 inhibitor; inhibition, % at 10 µM; AID 488928;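 active means drop in membrane potential signal beyond 5 SD of the control wells in both duplicate plates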;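 further: TRPC4 counter screen for TRPC6 hits run under conditions tuned for TRPC6 not TRPC4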
TRPC6 inh conf – confirmation of mouse TRPC6 inhibitors. shares compounds with TRPC6 inhibitor. HEK293-TRPC6, membrane potential dye, ACh-evoked depolarization. inhibition, % at 10 µM. actives 43% (n = 3,300). AID 488960;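 active means fluorescence ratio falls more than 5 SD below the full-stimulation control mean, in both duplicate runs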;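 further: integrated fluorescence ratio of peak minus minimum over baseline after agonist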
TRPC6 act conf – mouse TRPC6 activator confirmation; shares compounds with TRPC6 inhibitor; HEK293-TRPC6 membrane potential dye fluorescence, FDSS; activation, % at 10 µM; actives 11% (n = 2,800); AID 488961;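 active means ratio signal rise beyond 5 SD above unstimulated control wells' mean, seen in both duplicate runs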
Each line names hits and unclear results; the compound was inactive in the other large screens (follow-up assays come after a bar, where shown).

COC(=O)c1cc2c(=O)c3ccccc3oc2nc1C	none
CN(C)CCCN(C(=O)/C=C/c1cccs1)c1nc2c(F)cccc2s1	TRPC6 inhibitor -7.1 | TRPC4 spec 2 inactive | TRPC4 spec inactive | HEK293 MPD ctr 2-1 inactive | HEK293 MPD ctr-1 inactive | TRPC6 inh conf inactive | TRPC6 act conf inactive
CCOC(=O)c1c(NC(=O)CC)sc2c1CCN(Cc1ccccc1)C2	none
CCC(OC(=O)CN1C(=O)c2ccccc2C1=O)C(=O)NC1CCCC1 (stereo unspecified)	none
CC1CCN(C(=O)c2ccc(NC(=O)CC3SC(N4CCCC4)=NC3=O)cc2)CC1 (stereo unspecified)	none
Cc1ccc(-n2nc(C)cc2Nc2ncc(Cl)cc2Cl)cc1	none
CN(C)CC/C=C1\c2ccccc2COc2ccccc21	none
CCN1CCN(c2nc3c(C)cccn3c(=O)c2/C=C(\C#N)S(=O)(=O)c2ccc(C)cc2)CC1	TRPC6 inhibitor -5.06 | HEK293 MPD ctr-2 -77.0% | HEK293 MPD ctr 2-2 inactive | TRPC4/MOR mod -22.5% | TRPC4/MOR inh 2 96.0% | TRPC6 inh conf inactive | TRPC6 act conf inactive
O=C(N/N=C/c1cccc([N+](=O)[O-])c1)c1cc[n+](CCO)cc1	TRPC6 inhibitor -5.7 | HEK293 MPD ctr-2 -88% | HEK293 MPD ctr 2-2 inactive | TRPC4/MOR mod -22% | TRPC4/MOR inh 2 inactive | TRPC6 inh conf inactive | TRPC6 act conf inactive
COc1c(F)c(F)c(C(=O)O)c(Nc2cccc(C)c2)c1F	none
Cc1ccc(S(=O)(=O)/C(C#N)=C/c2c(N3CCN(C)CC3)nc3c(C)cccn3c2=O)cc1	TRPC6 inhibitor -6.81 | HEK293 MPD ctr-2 inactive | HEK293 MPD ctr 2-2 inactive | TRPC4/MOR mod -17.0% | TRPC4/MOR inh 2 83.0% | TRPC6 inh conf inactive | TRPC6 act conf inactive
CCn1nc(C(C)C)cc1C(=O)N1CCCC(CO)(Cc2ccc(F)cc2F)C1 (stereo unspecified)	none
Cc1nn(-c2ccc([N+](=O)[O-])cc2)c2c1C(c1ccc(OC(F)F)cc1)N1C(=N2)C(=O)Nc2ccccc21 (stereo unspecified)	none
Cc1cc(NC(=O)CSCC(=O)Nc2ccccc2Oc2ccccc2)no1	none
CN(C)CCCN(C(=O)c1ccc(Cl)s1)c1nc2cc3c(cc2s1)OCO3	TRPC6 inhibitor -6.1, TRPC4 agonist 100 | HEK293 MPD ctr-2 inactive | HEK293 MPD ctr 2-2 inactive | TRPC4/MOR mod -22% | TRPC4/MOR inh 2 84% | TRPC6 inh conf 48% | TRPC6 act conf inactive
COC(=O)CSc1nnc(SCc2ccc(OC)cc2)s1	TRPC6 inhibitor -5.48 | HEK293 MPD ctr-2 inactive | HEK293 MPD ctr 2-2 inactive | TRPC4/MOR mod inactive | TRPC4/MOR inh 2 inactive | TRPC6 inh conf inactive | TRPC6 act conf inactive
N=c1c(-c2nc3ccccc3[nH]2)cc(C(=O)c2cccs2)nn1-c1ccccc1	TRPC6 inhibitor -7.67 | TRPC4 spec 2 58.5% | TRPC4 spec -14.0% | HEK293 MPD ctr 2-1 inactive | HEK293 MPD ctr-1 -179.0% | TRPC6 inh conf 68.4% | TRPC6 act conf inactive
CCOc1ccc2nc(NC(=O)CSc3nc(-c4ccccc4)c(C#N)c(=O)[nH]3)sc2c1	TRPC6 activator 12 | HEK293 MPD ctr-2 inactive | HEK293 MPD ctr 2-2 inactive | TRPC4/MOR mod 20% | TRPC4/MOR inh 2 inactive | TRPC6 inh conf inactive | TRPC6 act conf 36%
COc1cc(-c2nc3ccccn3c2/N=C/c2cc(OC)c(O)cc2Cl)ccc1O	TRPC6 inhibitor -5.83 | HEK293 MPD ctr-2 inactive | HEK293 MPD ctr 2-2 inactive | TRPC4/MOR mod -10.5% | TRPC4/MOR inh 2 33.5% | TRPC6 inh conf inactive | TRPC6 act conf inactive
O=C1N=C(N2CCN(c3cccc4ccccc34)CC2)S/C1=C/c1cccs1	none
O=C1/C(=C/c2ccccc2)SC(=S)N1N1C(=O)C2CC2C1=O (stereo unspecified)	TRPC6 inhibitor -8.8 | TRPC4 spec 2 inactive | TRPC4 spec inactive | HEK293 MPD ctr 2-1 inactive | HEK293 MPD ctr-1 inactive | TRPC6 inh conf inactive | TRPC6 act conf inactive
Cc1ccc(C)c(OCCn2ccnc2)c1	none
COc1ccc2nc(/N=C(\N)NC(=O)C(C)(C)C)nc(C)c2c1	none
C/C(=N\NC(=O)c1ccccc1O)C1C(=O)c2ccccc2C1=O	TRPC6 inhibitor -5.5 | HEK293 MPD ctr-2 inactive | HEK293 MPD ctr 2-2 inactive | TRPC4/MOR mod -16% | TRPC4/MOR inh 2 inactive | TRPC6 inh conf inactive | TRPC6 act conf inactive
CCN(CC)c1ccc(-c2nc3cnccc3n2C)cc1	TRPC6 inhibitor -5.9 | HEK293 MPD ctr-2 -170% | HEK293 MPD ctr 2-2 inactive | TRPC4/MOR mod -30% | TRPC4/MOR inh 2 34% | TRPC6 inh conf inactive | TRPC6 act conf inactive
O=C(NCc1ccccc1)c1ccc(CS(=O)(=O)Cc2ccc(F)cc2)o1	none
Cc1cccc(C)c1OCC(O)CN1CCC(CN2C(=O)c3cccc4cccc(c34)C2=O)CC1 (stereo unspecified)	TRPC6 inhibitor -8.35 | TRPC4 spec 2 39.5% | TRPC4 spec -18.2% | HEK293 MPD ctr 2-1 inactive | HEK293 MPD ctr-1 -200.0% | TRPC6 inh conf 64.4% | TRPC6 act conf inactive

Screens deposited in PubChem by Johns Hopkins Ion Channel Center.
